# Assay: Toxicity liver stage against HepG2, at 10uM
# Format: cell-based
# Parameters: test concentration 10 uM, cell line HepG2-A16-CD81EGFP
# Conditions: human, HepG2-A16-CD81EGFP cells; read-out: INHIBITION
# Method in brief: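 Uninfected HepG2-A16-CD81EGFP cells, 3 × 10^3 per well, 1536-well, plated on prespotted compound at 10 μM final, parasite-free screening media added to match infected plates; puromycin 10 μM positive, DMSO 0.5% negative; run in parallel with 48 h PbLuc assay at 37 °C, 5% CO2; viability by CellTiter-Glo luminescence, normalized to controls.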
row,Compound,cytotoxicity at 10 µM
1,O=C(Nc1cccnc1)[C@H]1CO[C@H]2CCNC[C@H]2C1,9.24%
2,CN1CC(=O)N(c2ccsc2)CC12CCN(Cc1cnn(C)c1)C2 (stereo not given),0.0218%
3,Fc1cccnc1N1CCOCC2(CCCNC2)C1 (stereo not given),3.44%
4,CN(C)S(=O)(=O)N1C[C@H]2CCC[C@@]2(COCC2CC2)C1,6.13%
5,CCc1nn(C)c(CC)c1CNC(=O)Nc1cccc2c1CCN2C,-1.57%
6,CCc1nnc(SCc2cc(=O)n3c4c(sc3n2)CCCC4)[nH]1,-3.91%
7,CC1CCC(NC(=O)CNC2(c3ccc(Br)cc3)CCOCC2)CC1 (stereo not given),3.46%
8,CS(=O)(=O)c1ccccc1NCc1ccc(Cn2ccnc2)cc1,1.67%
9,Cc1nn(C)c(N(C)C)c1CNCCCN(C)S(C)(=O)=O,-4.07%
10,COc1ccc(Cl)cc1CS(=O)(=O)CC(=O)NC(C)CCC(C)C (stereo not given),11%
11,Cn1cc(C(=O)NCc2ccc(N3CCNC(=O)C3)c(F)c2)cn1,-2.97%
12,CC(C)(C)OC(=O)N1CCC(NCc2cnn(C(C)(C)C)c2)CC1,4.85%
13,CN(Cc1ccco1)[C@@H]1CN(C(=O)C2CCOCC2)C[C@@H]2CCCO[C@@H]21,3.48%
14,COc1ncccc1CNC(=O)C1=NN(c2ccccc2)C(=O)CN1,2.54%
15,CCN(C)c1ncnc2c1CCN(CC1CCOC1)CC2 (stereo not given),-79.3%
16,CO[C@H]1C[C@@H](O)C12CCN(C(=O)c1cccc(CCC(C)(C)O)c1)CC2,2.74%
17,CC(C)CN1CCC2(C=C(C(=O)N3CCCC3)c3ccccc32)CC1,-3.12%
18,Cc1[nH]ncc1CCCNC(=O)N1CCC(C(N)=O)CC1,-3.62%
19,COCC(=O)N1CC[C@@H](N2CCOCC2)[C@@H]1Cc1ccccc1,-3.06%
20,O=C1CC[C@@H](CN(Cc2ccncc2)Cc2nc(CC3CC3)no2)N1,3.86%
21,CC(NCC1CCN(CCO)CC1)c1ccc(C(F)(F)F)cc1 (stereo not given),-7.28%
22,CCS(=O)(=O)N1CCOC2(CCCN(c3ncc(F)cn3)C2)C1 (stereo not given),5.86%
23,COc1ccc2c(ccn2CCC(=O)/N=c2\[nH]nc(C3CCCO3)s2)c1 (stereo not given),-8.07%
24,CCN(Cc1cccc2c1OCO2)C(=O)Nc1cn[nH]c1,-17.2%
25,CCNc1cc2c(nn1)CCN(C(=O)c1cccc3c1OCCO3)C2,-8.42%
26,Cn1cc(CNC(=O)c2cc3c(s2)CCCCC3)cn1,-12%
27,Cc1cccc2c1cnn2CCCNC(=O)c1cnn(C)c1,6.75%
28,Cc1cnc(N)nc1NCCSCc1[nH]cnc1C,4.34%

row,Compound,cytotoxicity at 10 µM
1,CCS(=O)(=O)c1ccc(N2CCC(NC(C)=O)CC2)cc1,10.6%
2,CCOc1cc(CNc2cc(-c3nc(C)no3)ccn2)ccc1OC,1.74%
3,Cc1ccnc(NS(=O)(=O)c2cc(C(N)=O)n(C)c2)c1,0.814%
4,COc1cc(N2CC[C@@H]3O[C@@H](C(=O)NCCN(C)C)C[C@@H]32)ncn1,0.588%
5,O=C([C@H]1COC[C@H]2CN(C3CCOCC3)C[C@H]21)N1CCCCO1,5.22%
6,CCNC(=O)[C@@H]1C[C@@H](NC(=O)Cc2ccncc2)CN1Cc1ccsc1,-0.368%
7,Cc1ccc(CNCc2c(C)nn(C)c2N(C)C)cn1,4.65%
8,O=C(NCc1cccnc1)[C@H]1CN2CCC1C[C@@H]2Cn1cc(CO)nn1 (stereo not given in full),-0.843%
9,O=C(CCn1cc(Cl)cn1)N1CCN(CC2CC2)[C@@H]2CS(=O)(=O)C[C@@H]21,2.28%
10,c1ccc(Cn2ccnc2CN2CCOC(Cn3cccn3)C2)cc1 (stereo not given),-3.78%
11,O=C1CCN(C(=O)C2(c3ccc(F)cc3)CCOCC2)CCN1,-4.97%
12,COc1ccc(C#N)cc1CSCCN1CCOCC1,6.14%
13,CC(C)c1ncncc1C(=O)N1CCN(Cc2cccnc2)CC1,-5.85%
14,O=S(=O)(Nc1ccon1)c1cc(Cl)cc2c1OCC2,5.81%
15,O=C(O)C1CC2(CCN(c3nccc4ccccc34)CC2)CN1 (stereo not given),-2.65%
16,COCCNC(=O)c1ccc2c(=O)n3c(nc2c1)CCN(C)CC3,-1.02%
17,CCN(C)S(=O)(=O)N(CC)Cc1ccc2c(c1)OCO2,-6.62%
18,CNC(=O)c1n[nH]c2c1C(c1cccc3nsnc13)CC(=O)N2 (stereo not given),-13%
19,CCN(C(=O)c1ccc2nnc(C3CCN(CCOC)C3)n2c1)C(C)C (stereo not given),-114%
20,c1csc(N2CCCN(c3nccn4cnnc34)CC2)n1,-5.05%
21,CC(C)[C@@H]1CN(C(=O)CN(C)Cc2ccccc2)C[C@H]1C(=O)O,-3.99%
22,CCN(C)C[C@@H]1CN(S(=O)(=O)c2cccc(Cl)c2)C[C@@H]1CO,-8.3%
23,COc1cccc(CN2C[C@@H]3COC[C@]3(COc3cccnc3)C2)c1,-64.7%
24,CC(CNC(=O)NCc1ccc2c(c1)OCO2)CC1(C)OCCO1 (stereo not given),-6.78%
25,Cc1noc(Cl)c1CCC(=O)N1CCN(c2ncccn2)CC1,-2.01%
26,O=C1CN(Cc2nnc(-c3ccc(Cl)cc3)o2)CCN1,-0.238%
27,Cc1cc(N2CCC(O)(CN(C)C)C2)c2cc3c(cc2n1)OCO3 (stereo not given),45.4%

# — ChEMBL document CHEMBL4513216, “Probing the Open Global Health Chemical Diversity Library for Multistage-Active Starting Points for Next-Generation Antimalarials” (ACS Infect Dis, 2020)
